Results taken from PubChem BioAssay.
Activity calls are given as the source filed them.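 Rule for the calls, unless noted: active = fluorescence slope higher than the sample average by over 3 SD (cut at about -0.22 in these data, passing the limit was not always enough); inactive = the rest.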

How the values were obtained:
[1] = inhibitors of TNFa-induced NFkB p65 translocation, primary screen, imaging, HUVEC, MLSMR starter and 10KST1 sets (AID 438;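 active = inhibition above 20% together with a positive visual image hit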;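 note: compound added about 3h40 before a 20 min TNFalpha stimulation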;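 for inhibition: signal is the nuclear over cytoplasmic p65 intensity ratio per well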); conditions: HUVEC TNFa-induced p65 nuclear translocation; cell count: measured here: nuclei count (cytotoxicity indicator), at 2.08 µM; inhibition: at 2 µM, stronger effect = higher value, 0% TNFa-plus-vehicle, 100% no-TNFa wells
[2] = inhibitors of mutant huntingtin aggregation, primary screen, imaging, exon1htt(103Q)mCFP cells, high-content imaging (AID 483;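 active = visual image review flags a hit and inhibition of aggregation exceeds 20%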;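 note: compound exposure lasted 3 days before fixation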;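 for nuclei count: percent of the per-plate median nuclei count of sample wells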); conditions: exon1htt(103Q)mCFP cell line, aggregate imaging, at 2 µM; inhibition of aggregation: stronger effect = higher value; nuclei count: measured here: cell count, toxicity
[3] = inhibitors of E-selectin induction by TNFa, primary screen, imaging, HUVEC, immunofluorescence, MLSMR starter and 10KST1 sets (AID 487;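 active = visually confirmed hit in the image check and inhibition above 20%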;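 for inhibition: signal is fraction of cell area covered by stained E-selectin grains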;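 for nuclei count: 100% = median nuclei count of all wells on the same plate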); conditions: HUVEC TNFalpha-induced E-selectin immunofluorescence imaging, at 2 µM; inhibition: stronger effect = higher value; nuclei count: measured here: cell number, toxicity
[4] = target: Voltage-gated potassium channel subunit beta-2 (Rattus norvegicus) (UniProt P62483); experiment: KvBeta enzyme negative modulators, primary screen, biochemical, NADPH fluorescence (AID 622); conditions: recombinant KvBeta, 4-cyanobenzaldehyde reduction, at 10 µM, stronger effect = higher value;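 note: slope of raw intensity against log time taken from 70 to 1610 s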
[5] = target: Voltage-gated potassium channel subunit beta-2 (Rattus norvegicus) (UniProt P62483); experiment: KvBeta positive modulators, primary screen, biochemical, NADPH fluorescence (AID 623;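 active = NADPH fluorescence slope more negative than the mean of all samples by about 3 SD, 99.7% confidence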;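 note: fluorescence intensity change per second fitted from 20 to 320 s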); conditions: Recombinant KvBeta, NADPH fluorescence decrease slope, 10 min; at 10 µM; stronger effect = lower value
[6] = target: Alpha-2C adrenergic receptor (Homo sapiens) (UniProt P18825); experiment: modulators of alpha2C/GIRK thallium flux, primary screen, cell-based, HEK293 alpha2C/GIRK1/2 (AID 624;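 active = fluorescence slope after compound addition differing from the mean of all screened samples at 99.7% confidence, in either direction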;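 note: slope of fluorescence ratio to pre-addition baseline per second over 15 to 24 s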); conditions: thallium flux BTC fluorescence, at 10 µM, actives lie on both sides
[7] = inhibitors of larval lipid processing in zebrafish, primary screen, whole organism, PED6 fluorescence, gall bladder and intestine (AID 686;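 active = a full or partial loss of lipid-probe fluorescence in the fish gall bladder, intestine or both, judged by eye; inactive = no fluorescence loss, or compound toxic to the fish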;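 note: larvae 5 to 7 days old with five fish per well; signal comes from phospholipase A2 cleavage of quenched PED6 carried via bile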); conditions: Zebrafish larvae PED6 lipid processing, fluorescence scoring; screened at 20 µM (by protocol)
Summary of the method: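 Incubation: overnight exposure of larvae to compound plus PED6 / Test system: live zebrafish larvae aged 5-7 days, whole organism / Amount: 5 larvae per well / Read-out basis: visual per-well fluorescence inhibition score / Signal: visual fluorescence microscopy scoring of gall bladder, gut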

[8] = inhibitors of Sendai virus-induced IRF3 signaling, primary screen, TLR/RLR signaling modifier project, cell-based, Sendai virus stimulus, luciferase, 10K MLSCN set (AID 602276;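 active = inhibition at or above 50% at 10 µM; inactive = inhibition below 50%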;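 note: firefly luciferase from ISG56 promoter only with Renilla not read in this screen; 0% = Sendai virus plus DMSO and 100% = medium plus DMSO without virus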); conditions: HEK293 RL24 IRF3 luciferase reporter, at 10 µM, stronger effect = higher value
[9] = inhibitors of poly I:C-induced TLR3 signaling, primary screen, cell-based, poly I:C stimulus, luciferase, 10K MLSCN set (AID 602277;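 active = inhibition of the reporter signal at or above 50%; inactive = inhibition below 50%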); conditions: HEK293-TLR3 RL24 IRF3 luciferase reporter, at 10 µM, stronger effect = higher value

Voltage-gated potassium channel subunit beta-2 (Rattus norvegicus), sequence (P62483 whole entry, looked up): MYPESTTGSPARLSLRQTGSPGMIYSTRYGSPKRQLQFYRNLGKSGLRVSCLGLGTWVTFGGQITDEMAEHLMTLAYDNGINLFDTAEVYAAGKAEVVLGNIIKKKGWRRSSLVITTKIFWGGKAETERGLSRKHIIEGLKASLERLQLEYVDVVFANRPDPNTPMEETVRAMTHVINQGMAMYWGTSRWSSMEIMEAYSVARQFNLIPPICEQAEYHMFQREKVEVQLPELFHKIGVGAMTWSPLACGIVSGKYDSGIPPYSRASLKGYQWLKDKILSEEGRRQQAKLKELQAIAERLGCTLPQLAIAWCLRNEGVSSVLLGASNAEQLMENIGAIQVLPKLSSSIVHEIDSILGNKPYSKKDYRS
Alpha-2C adrenergic receptor (Homo sapiens), sequence (P18825 whole entry, looked up): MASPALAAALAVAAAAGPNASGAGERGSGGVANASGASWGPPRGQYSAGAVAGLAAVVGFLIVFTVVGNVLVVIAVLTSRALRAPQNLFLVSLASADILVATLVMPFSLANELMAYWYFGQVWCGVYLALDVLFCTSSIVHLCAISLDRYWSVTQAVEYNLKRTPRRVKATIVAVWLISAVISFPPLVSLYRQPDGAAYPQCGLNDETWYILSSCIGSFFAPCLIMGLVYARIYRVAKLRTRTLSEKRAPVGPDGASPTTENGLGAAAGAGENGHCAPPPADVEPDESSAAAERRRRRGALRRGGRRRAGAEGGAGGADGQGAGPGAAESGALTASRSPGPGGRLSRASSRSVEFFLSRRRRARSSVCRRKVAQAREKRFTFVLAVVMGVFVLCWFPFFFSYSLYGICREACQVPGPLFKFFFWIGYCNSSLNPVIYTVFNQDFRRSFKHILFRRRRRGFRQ

| SMILES | cell count [1] | inhibition [1] | inhibition of aggregation [2] | nuclei count [2] [%] | inhibition [3] | nuclei count [3] [%] | fluorescence slope [4] | NADPH fluorescence slope [5] | slope [6] | outcome [7] | inhibition [8] | inhibition [9] |
| --- | --- | --- | --- | --- | --- | --- | --- | --- | --- | --- | --- | --- |
| COCCn1c(Sc2nc(C)cs2)nc2c1c(=O)[nH]c(=O)n2C | 422 | 5% (inactive) | -38.9% (inactive) | 105 | -78.3% (inactive) | 78.1 | -0.475 (inactive) | -1.5e-05 (inactive) | 0.00482 (inactive) | inactive | 17.1% (inactive) | 11.3% (inactive) |
| O=C(Nc1ccc(-c2nc3ncccc3o2)cc1)c1ccc(Br)o1 | 340 | 25.6% (inactive) | -3.8% (inactive) | 89.7 | 8.6% (inactive) | 100 | -0.125 (active) | -3.3e-06 (inactive) | 0.00525 (inactive) | inactive | -28.6% (inactive) | -98.2% (inactive) |
| CCOC(=O)c1oc2cc(OCC(N)=O)ccc2c(=O)c1-c1ccc(OC)c(OC)c1 | 411 | 8.1% (inactive) | -10.4% (inactive) | 106 | -114% (inactive) | 102 | -0.445 (inactive) | -0.000137 (inactive) | 0.0045 (inactive) | inactive | 19.4% (inactive) | 22.5% (inactive) |
| COc1ccc(Br)cc1-c1noc(-c2ccccc2)n1 | 357 | 3% (inactive) | -25.4% (inactive) | 102 | -51.1% (inactive) | 109 | -0.371 (inactive) | -6.1e-05 (inactive) | 0.00662 (inactive) | inactive | 13.4% (inactive) | 99.2% (active) |
| OC(CNCCc1ccccc1)c1ccccc1 (stereo not drawn) | 586 | 11% (inactive) | 14.9% (inactive) | 91.9 | 48.6% (inactive) | 55.2 | -0.37 (inactive) | -7.3e-05 (inactive) | 0.00466 (inactive) | inactive | 11.9% (inactive) | 15.7% (inactive) |
| Cc1cccc(OCC(=O)Nc2ccc(N3CCCC3)cc2)c1C | 553 | -2.5% (inactive) | -18.4% (inactive) | 93.1 | -53.5% (inactive) | 83.5 | -0.37 (inactive) | -6.9e-05 (inactive) | 0.005 (inactive) | inactive | 7.46% (inactive) | 6.78% (inactive) |
| CCSCc1nnc(SCC(=O)Nc2cccc(SC)c2)n1C | 492 | -5.8% (inactive) | 0.2% (inactive) | 101 | -43.2% (inactive) | 147 | -0.452 (inactive) | -4.6e-05 (inactive) | 0.00484 (inactive) | inactive | 9.84% (inactive) | 18.9% (inactive) |
| CCOC(=O)/C=C1\SCC(=O)N1Cc1nnc(-c2ccccc2Br)o1 | 505 | 0.5% (inactive) | -7.7% (inactive) | 98.7 | -51.5% (inactive) | 123 | -0.452 (inactive) | -5.3e-05 (inactive) | 0.00466 (inactive) | inactive | 12.8% (inactive) | 10.1% (inactive) |
| O=C(CN1CCC(n2nnc3ccccc32)CC1)Nc1ccc2c(c1)CCC2 | 643 | -9.3% (inactive) | 4.8% (inactive) | 96.4 | -27% (inactive) | 107 | -0.42 (inactive) | -4.8e-05 (inactive) | 0.00413 (inactive) | inactive | 16% (inactive) | 19% (inactive) |
| COC(=O)CN(Cc1ccco1)S(=O)(=O)c1ccccc1 | 554 | -13.3% (inactive) | -8.4% (inactive) | 111 | -9.7% (inactive) | 112 | -0.351 (inactive) | -5.1e-05 (inactive) | 0.00494 (inactive) | inactive | 7.73% (inactive) | 6.21% (inactive) |
| CCOc1nc(NCCC2=CCCCC2)nc(N2CCOCC2)n1 | 450 | 2.7% (inactive) | 6.3% (inactive) | 84 | -23.8% (inactive) | 96.5 | -0.364 (inactive) | -5.8e-05 (inactive) | 0.00441 (inactive) | inactive | 10.2% (inactive) | 5.8% (inactive) |
| CCc1nnc(NC(=O)CSc2nnc3ncccn23)s1 | 341 | -5.8% (inactive) | -25.9% (inactive) | 132 | -34.8% (inactive) | 102 | -0.437 (inactive) | -9.3e-05 (inactive) | 0.00648 (inactive) | inactive | 18.7% (inactive) | 25.6% (inactive) |
| CSCCC(NC(=O)CCN1C(=O)c2ccccc2C1=O)C(=O)O (stereo not drawn) | 366 | 1.8% (inactive) | -10.9% (inactive) | 99.7 | -76.8% (inactive) | 110 | -0.411 (inactive) | 2e-07 (inactive) | 0.00495 (inactive) | inactive | 15.7% (inactive) | 19.3% (inactive) |
| O=C(CN1CCSCC1)N1CCc2[nH]c3ccc(Br)cc3c2C1 | 691 | 3.4% (inactive) | 21.5% (inactive) | 99.4 | 28.3% (inactive) | 102 | -0.384 (inactive) | -5.2e-05 (inactive) | 0.00508 (inactive) | inactive | 10.7% (inactive) | 7.8% (inactive) |
